Data reported in ChEMBL document CHEMBL1121898, “Potential antiestrogens. Synthesis and evaluation of mammary tumor inhibiting activity of 1,2-dialkyl-1,2-bis(3'-hydroxyphenyl)ethanes” (1981).
Each block holds one molecule with its values, some of them ahead of it. Activity calls are given as the source filed them. No cut-off for these calls is given here.

What was measured:
[1] = molecular target: T1, Estrogen receptor (Mus musculus) (UniProt O08537+P19785); test: Estrogenic activity in uterotrophic test in mice at 533 ug; format: functional
T1 sequence (O08537 whole entry, looked up): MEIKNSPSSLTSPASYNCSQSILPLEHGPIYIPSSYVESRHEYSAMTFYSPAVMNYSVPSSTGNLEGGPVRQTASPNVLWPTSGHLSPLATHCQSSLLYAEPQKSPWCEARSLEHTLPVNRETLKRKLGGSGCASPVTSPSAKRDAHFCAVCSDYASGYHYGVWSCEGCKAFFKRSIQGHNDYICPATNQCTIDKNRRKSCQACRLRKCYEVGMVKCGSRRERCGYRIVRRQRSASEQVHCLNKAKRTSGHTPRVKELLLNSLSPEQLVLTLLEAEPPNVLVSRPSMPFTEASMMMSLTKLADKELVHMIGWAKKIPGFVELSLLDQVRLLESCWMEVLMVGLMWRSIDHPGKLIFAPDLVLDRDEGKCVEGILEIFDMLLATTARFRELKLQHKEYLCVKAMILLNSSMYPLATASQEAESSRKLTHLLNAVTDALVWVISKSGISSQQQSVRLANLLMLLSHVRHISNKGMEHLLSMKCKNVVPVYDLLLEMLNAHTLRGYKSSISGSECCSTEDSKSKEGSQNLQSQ
T1 sequence (P19785 whole entry, looked up): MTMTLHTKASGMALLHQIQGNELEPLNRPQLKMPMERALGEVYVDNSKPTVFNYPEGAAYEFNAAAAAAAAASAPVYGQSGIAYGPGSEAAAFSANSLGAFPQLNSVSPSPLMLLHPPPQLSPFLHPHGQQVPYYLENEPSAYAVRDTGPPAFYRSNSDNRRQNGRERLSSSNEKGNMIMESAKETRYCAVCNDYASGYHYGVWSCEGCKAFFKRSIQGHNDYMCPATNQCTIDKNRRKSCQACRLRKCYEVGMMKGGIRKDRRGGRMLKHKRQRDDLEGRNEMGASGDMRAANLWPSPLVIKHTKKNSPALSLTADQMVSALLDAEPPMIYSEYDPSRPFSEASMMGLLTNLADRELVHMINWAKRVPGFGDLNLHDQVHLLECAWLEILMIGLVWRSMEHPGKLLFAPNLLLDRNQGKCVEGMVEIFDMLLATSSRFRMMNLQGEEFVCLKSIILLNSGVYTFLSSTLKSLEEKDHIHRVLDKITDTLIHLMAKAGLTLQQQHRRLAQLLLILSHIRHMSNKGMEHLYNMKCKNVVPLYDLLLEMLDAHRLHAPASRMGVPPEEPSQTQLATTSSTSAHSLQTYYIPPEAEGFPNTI
In short: (§1)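 Immature (20-day-old) female NMRI mice, 14.5 ± 1.2 g, randomized into groups of 10. Given the test compound sc daily for 3 days in 0.1 mL olive oil. Uteri removed 24 h after the last injection; uterine weight taken as the read-out, means ± SD. Dose in μg.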

[2] = molecular target: T1, Estrogen receptor (Mus musculus); test: Inhibitory activity in mouse uterine weight test at 5 ug; format: functional
In short: (§2)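 Antiuterotrophic (Dorfman) assay in immature 20-day-old female NMRI mice, groups of 10. Uterine growth was stimulated with estrone (0.1 μg) and the test compound was given alongside it, sc daily for 3 days in 0.1 mL olive oil. Uteri were taken 24 h after the last dose. Uterine weight is reported as means ± SD and inhibition as % of the estrone-stimulated response.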

[3] = molecular target: T1, Estrogen receptor (Mus musculus); test: Estrogenic activity in uterotrophic test in mice at 0 ug; format: functional
In short: (§3)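 Uterine growth stimulation in immature female NMRI mice, 20 days old (14.5 ± 1.2 g), 10 per group. Test compound in 0.1 mL olive oil was given sc daily for 3 days. Uteri were excised 24 h after the final injection and weighed. Effect is reported as mean ± SD.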

[4] = molecular target: T1, Estrogen receptor (Mus musculus); test: Antiestrogenic activity in uterotrophic test in mice at 240 ug; format: functional
In short: (§4)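 Immature female NMRI mice, 20 days old (14.5 ± 1.2 g), randomly grouped 10 per group. Each received a daily sc injection for 3 days of 0.1 mL olive oil solution containing test compound, together with estrone to stimulate uterine growth. Uteri were removed 24 h after the last injection and weighed. Results are reported as % inhibition of the estrone-stimulated uterine weight gain, mean ± SD.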

[5] = molecular target: T1, Estrogen receptor (Mus musculus); test: Inhibitory activity in mouse uterine weight test at 80 ug; format: functional
In short: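 Immature female NMRI mice, 20 days old (14.5 ± 1.2 g), in random groups of 10. They received sc injections daily for 3 days of 0.1 mL olive oil containing test compound, with estrone 0.1 μg given to stimulate uterine growth. Uteri were removed 24 h after the last injection and weighed (mean ± SD). Result is percent inhibition of the estrone-stimulated uterine weight gain.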

[6] = molecular target: T1, Estrogen receptor (Mus musculus); test: Estrogenic activity in uterotrophic test in mice at 180 ug; format: functional; in short: as §3
[7] = molecular target: T1, Estrogen receptor (Mus musculus); test: Antiestrogenic activity in uterotrophic test in mice at 5 ug; format: functional; in short: as §4
[8] = molecular target: T1, Estrogen receptor (Mus musculus); test: Antiestrogenic activity in uterotrophic test in mice at 80 ug; format: functional; in short: as §4
[9] = molecular target: T1, Estrogen receptor (Mus musculus); test: Inhibitory activity in mouse uterine weight test at 240 ug; format: functional; in short: as §2
[10] = molecular target: T1, Estrogen receptor (Mus musculus); test: Inhibitory activity in mouse uterine weight test at 27 ug; format: functional; in short: as §2
[11] = molecular target: T1, Estrogen receptor (Mus musculus); test: Inhibitory activity in mouse uterine weight test at 2.7 ug; format: functional; in short: as §2
[12] = molecular target: T1, Estrogen receptor (Mus musculus); test: Antiestrogenic activity in uterotrophic test in mice at 0 ug; format: functional; in short: as §4
[13] = molecular target: T1, Estrogen receptor (Mus musculus); test: Antiestrogenic activity in uterotrophic test in mice at 2.7 ug; format: functional; in short: as §4
[14] = test system: Estrogen receptor (Bos taurus); test: Displacement of [3H]estradiol from calf estrogen receptor
[15] = molecular target: T1, Estrogen receptor (Mus musculus); test: Estrogenic activity in uterotrophic test in mice at 20 ug; format: functional; in short: as §3
Mus musculus [16] = organism: Mus musculus; test: Vaginal cornification test in mice at 0 ug; predominant cellular component leucocytes (diestrus); format: functional, organism-based
In short: (§5)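 Female NMRI mice (~15 g) were ovariectomized; castration was confirmed at 10 days by leucocyte smears. Mice were primed with estradiol 3-benzoate 0.2 μg, and only responders showing estrus were kept. Groups of three received sc test compound in 0.1 mL olive oil daily for 3 days. Saline vaginal smears were taken 6, 24, 30, 48 and 54 h after the last dose and scored by Allen-Doisy.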

Mus musculus [17] = organism: Mus musculus; test: Vaginal cornification test in mice at 5 ug; predominant cellular component leucocytes (diestrus); format: functional, organism-based; in short: as §5
Mus musculus [18] = organism: Mus musculus; test: Vaginal cornification test in mice at 27 ug; predominant cellular component leucocytes (diestrus); format: functional, organism-based
Mus musculus [19] = organism: Mus musculus; test: Predominant components of vaginal smear at a compound concentration of 80 ug was determined using vaginal cornification test; leucocytes (</= 50%), nucleated and cornified, nucleated cellscharacteristic of antiestrogens; format: functional, organism-based
Mus musculus [20] = organism: Mus musculus; test: Predominant components of vaginal smear at a compound concentration of 240 ug was determined using vaginal cornification test; leucocytes (</= 50%), nucleated and cornified, nucleated cellscharacteristic of antiestrogens; format: functional, organism-based
Mus musculus [21] = organism: Mus musculus; test: Vaginal cornification test in mice at 2.7 ug; predominant cellular component leucocytes (diestrus); format: functional, organism-based
[22] = molecular target: T1, Estrogen receptor (Mus musculus); test: Estrogenic activity in uterotrophic test in mice at 2 ug; format: functional; in short: as §3
[23] = molecular target: T1, Estrogen receptor (Mus musculus); test: Estrogenic activity in uterotrophic test in mice at 60 ug; format: functional; in short: as §1
[24] = molecular target: T1, Estrogen receptor (Mus musculus); test: Antiestrogenic activity in uterotrophic test in mice at 27 ug; format: functional; in short: as §4
Mus musculus [25] = organism: Mus musculus; test: Vaginal cornification test in mice at 0.1 ug; cornified nonnucleated cells present (estrus); format: functional, organism-based

- Effect [1]: 31.3
- inhibition [2]: 18%
- Effect [3]: 10
- Effect [4]: 31.7
- inhibition [5]: 28%
- Effect [6]: 32.6
- Effect [7]: 34.1
- Effect [8]: 31.5
- inhibition [9]: 27%
- inhibition [10]: 22%
- inhibition [11]: 4%
- Effect [12]: 11.4
- Effect [13]: 38.1
- Ka [14]: 110000 M⁻¹
- Effect [15]: 14.5
- Effect [22]: 11.8
- Effect [23]: 19
- Effect [24]: 33.2
Structure (SMILES): CC(C)CC(c1cccc(O)c1)C(CC(C)C)c1cccc(O)c1 (stereo not given)
- Activity (Mus musculus [16]): inactive
- Activity (Mus musculus [17]): inactive
- Activity (Mus musculus [18]): inactive
- Activity (Mus musculus [19]): Weak activity
- Activity (Mus musculus [20]): Weak activity
- Activity (Mus musculus [21]): inactive

Structure (SMILES): C[C@]12CC[C@@H]3c4ccc(O)cc4CC[C@H]3[C@@H]1CCC2=O
- Activity (Mus musculus [25]): Active
